Data published in ChEMBL document CHEMBL1131742, “Design of scytalone dehydratase inhibitors as rice blast fungicides: derivatives of norephedrine” (Bioorg Med Chem Lett, 1999).
Values after ≈ are worked out from the molar mass of the structure shown.

What was measured:
rice = assay: Concentration that affords 90% control of blast disease on rice plants in greenhouse assay; assay type: functional
In short: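 Foliar greenhouse test on rice plants against blast disease; compounds applied over a range of concentrations, and the concentration giving 90% disease control was derived from the dose-response data.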

Scytalone dehydratase = target: T1, Scytalone dehydratase (Magnaporthe oryzae (strain 70-15 / FGSC 8958) (Rice blast fungus)(Pyricularia oryzae), UniProt P56221); design: species or system Pyricularia grisea
T1 sequence (P56221 whole entry): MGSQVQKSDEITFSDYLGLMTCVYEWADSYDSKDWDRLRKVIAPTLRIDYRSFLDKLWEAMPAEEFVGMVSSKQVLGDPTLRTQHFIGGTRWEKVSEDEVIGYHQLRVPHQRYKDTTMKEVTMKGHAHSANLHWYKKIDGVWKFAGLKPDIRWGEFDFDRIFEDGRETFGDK

| SMILES | ED90 (rice) [mg/L] | Ki (Scytalone dehydratase) [nM] |
| --- | --- | --- |
| CC(C)C(C#N)C(=O)N[C@H](C)[C@@H](Oc1ccccc1C#N)c1ccccc1 (stereo partly drawn) | 25 (≈ 69.2 µM) | 0.038 |
| C[C@H](COc1cc(F)ccc1F)NC(=O)C(C#N)C(C)(C)C (stereo partly drawn) | 6 (≈ 19.3 µM) |  |
| CCC(C#N)C(=O)N[C@H](C)[C@@H](Oc1cc(Br)ccc1C#N)c1ccccc1 (stereo partly drawn) | 50 (≈ 117 µM) | 0.034 |
| C[C@@H](NC(=O)C(C#N)C(C)(C)C)[C@@H](Oc1ccccc1C#N)c1ccccc1 (stereo partly drawn) | 200 (≈ 533 µM) | 0.14 |
| CC(C)C(C#N)C(=O)N[C@H](C)[C@@H](Oc1cc(F)ccc1F)c1ccccc1 (stereo partly drawn) | 100 (≈ 269 µM) | 0.076 |
| CC(C)C(C#N)C(=O)N[C@H](C)[C@@H](Oc1cc(F)ccc1C#N)c1ccccc1 (stereo partly drawn) | 25 (≈ 65.9 µM) | 0.034 |
| C[C@@H](NC(=O)C(C#N)C1CC1)[C@@H](Oc1cc(F)ccc1F)c1ccccc1 (stereo partly drawn) | 2 (≈ 5.4 µM) | 0.014 |
| C[C@H](COc1cc(F)ccc1F)NC(=O)C(C#N)C1CC1 (stereo partly drawn) | 50 (≈ 170 µM) | 1.1 |
| CCC(C#N)C(=O)N[C@H](C)COc1cc(F)ccc1F (stereo partly drawn) | > 200 | 5.5 |
| CCC(C#N)C(=O)N[C@H](C)[C@@H](Oc1cc(Cl)ccc1C#N)c1ccccc1 (stereo partly drawn) | 10 (≈ 26.2 µM) | 0.031 |
| C[C@H](COc1cc(F)ccc1F)NC(=O)[C@H](C#N)C(C)(C)C |  | 0.02 |
| CC(C)C(C#N)C(=O)N[C@H](C)COc1cc(F)ccc1F (stereo partly drawn) | 10 (≈ 33.7 µM) | 0.27 |
| CCC(C#N)C(=O)N[C@H](C)[C@@H](Oc1cc(F)ccc1C#N)c1ccccc1 (stereo partly drawn) | 50 (≈ 137 µM) | 0.021 |
| CCC(C#N)C(=O)N[C@H](C)[C@@H](Oc1ccccc1C#N)c1ccccc1 (stereo partly drawn) | 10 (≈ 28.8 µM) | 0.07 |
| CCC(C#N)C(=O)N[C@H](C)[C@@H](Oc1cc(F)ccc1F)c1ccccc1 (stereo partly drawn) | 2 (≈ 5.58 µM) | 0.02 |
